# pKi: −log10 of the molar value.
# How the values were obtained:
# Cavia porcellus [1] = species on record: Cavia porcellus; assay: Maximum contractile response in guinea pig ileum relative to that elicited by carbachol was determined; format: functional
# How it was run: (§1)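 Guinea pig ileum in Tyrode solution (pH 7.4) with 0.3 mM hexamethonium, 37 °C; isotonic contractions recorded at 1 g tension. Cumulative concentration-response curves built with agonist concentration stepped by a factor of 2.15. Maximal response expressed relative to carbachol. Antagonism tested at no fewer than four antagonist concentrations. Means ± SE over the number of ileal preparations.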
# [2] = Inhibition of specific binding of [3H]NMS to Muscarinic acetylcholine receptor in rat cerebral cortex by using competitive binding assay; format: tissue-based
# How it was run: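 Male Sprague–Dawley rat (200–300 g) cortex homogenized in 50 mM Na/K phosphate pH 7.4, spun 30000g 10 min, resuspended at 10 mg wet tissue/mL. Incubated with 0.3 nM (-)-[3H]NMS and test ligand, 30 min at 30 °C; filtration assay. […] IC50 by one-site nonlinear fit, converted to Ki by Cheng–Prusoff. Three determinations in triplicate.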
# Cavia porcellus [3] = species on record: Cavia porcellus; assay: Slope of schild plot in guinea pig ileum was determined; format: functional; how it was run: as §1
# [4] = target: Muscarinic acetylcholine receptor; assay: (§2) Dissociation constant towards Muscarinic acetylcholine receptor in guinea pig ileum; format: tissue-based, Cavia porcellus
# [5] = target: Muscarinic acetylcholine receptor; assay: Compound was tested for its potency against Muscarinic acetylcholine receptor in guinea pig ileum; format: functional, tissue-based, Cavia porcellus
# [6] = target: Muscarinic acetylcholine receptor; assay: as §2; format: tissue-based, Cavia porcellus; how it was run: as §1; remark: listed apart in the source
SMILES,pKi [2],Kd [4] [nM],EC50 [5] [nM],Kd [6] [nM],Emax (Cavia porcellus [1]),Slope of Schild plot (Cavia porcellus [3])
CC(=O)N1CCCCC1C#CCN(C)C (racemic),5.65,8300,,,0,0.9
CC(=O)N1CCCCC[C@@H]1C#CCN1CCCC1,7.38,161,,,0,1.27
CC(=O)N1CCCCCC1C#CCN(C)C (racemic),5.54,7000,,,0,1.1
CC(=O)N(C)[C@H](C)C#CCN1CCCC1,,200,94,,0.83,
CC(=O)N1CCCCC1C#CC[N+](C)(C)C (racemic),6.12,,2800,,0.75,
CC(=O)N1CCCC1C#CC[N+](C)(C)C (racemic),5.21,,7500,49500,0.8,
C[N+](C)(C)CCOC(N)=O.[Cl-] [CARBACHOL],,,,,1,
CC(=O)N1CCCC1C#CCN(C)C (racemic),4.60,125000,,,0,
CC(=O)N(C)[C@@H](C)C#CCN1CCCC1,,3230,,,,
CC(=O)N1CCCCCC1C#CC[N+](C)(C)C (racemic),5.91,3550,,,,1.03

# Now from value to molecule, other results behind:
pKi [2],Kd [4] [nM],EC50 [5] [nM],Kd [6] [nM],SMILES,Emax (Cavia porcellus [1]),Slope of Schild plot (Cavia porcellus [3])
6.39,1160,,,CC(=O)N1CCC[C@@H]1C#CCN1CCCC1,0,1.05
7.80,80,,,CC(=O)N1CCCC[C@@H]1C#CCN1CCCC1,,0.86
5.83,6320,,,CC(=O)N1CCCC[C@H]1C#CCN1CCCC1,,0.99
6.17,1400,,,CC(=O)N1CCCC1C#CCN1CCCC1 (racemic),0,0.9
7.09,110,,,CC(=O)N1CCCCCC1C#CCN1CCCC1 (racemic),0,1.17
5.68,7850,,,CC(=O)N1CCCCC[C@H]1C#CCN1CCCC1,0,1.17
7.36,97,,,CC(=O)N1CCCCC1C#CCN1CCCC1 (racemic),0,0.88
5.29,16010,,,CC(=O)N1CCC[C@H]1C#CCN1CCCC1,0,0.8

# — ChEMBL document CHEMBL1125028, “Resolved pyrrolidine, piperidine, and perhydroazepine analogues of the muscarinic agent N-methyl-N-(1-methyl-4-pyrrolidino-2-butynyl)acetamide” (J Med Chem, 1990)
